High-throughput results (PubChem BioAssay)
Only some compounds are listed: those with a hit (about 1.4% of all), similar ones and a draw of the others.
ZTA counter – blocks Epstein-Barr virus ZTA, an EBNA-1 counter-screen; P03206; ZTA-DNA binding, fluorescence polarization; inhibition, % at 11 µM; hit rate 0.15% among 320,000; AID 2234; in the data active means inhibition above about 33%
Target sequence (P03206 whole entry, looked up): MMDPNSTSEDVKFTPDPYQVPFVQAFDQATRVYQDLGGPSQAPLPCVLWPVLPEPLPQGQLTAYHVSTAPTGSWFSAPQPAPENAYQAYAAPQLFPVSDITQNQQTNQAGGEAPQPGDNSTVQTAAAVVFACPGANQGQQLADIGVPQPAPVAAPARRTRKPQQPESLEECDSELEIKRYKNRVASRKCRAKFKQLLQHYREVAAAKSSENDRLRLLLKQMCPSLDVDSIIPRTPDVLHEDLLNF
HCV core dimer – HCV core protein dimerization inhibition; TR-FRET GST/Flag-core106 dimerization, 1536-well; inhibition, % at 5 µM; hit rate 0.33% among 300,000;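 active means inhibition above the mean of all tested compounds plus 3 SD, set per screening campaign, cut at about 45% in these data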
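System: GST-tagged and Flag-tagged HCV core protein residues 1-106 / Input: core106 proteins, GST 13.5 nM and Flag 17 nM / Buffer or medium: KF-containing HEPES buffer, pH 7.45, DTT, CHAPS, BSA / Probe or stimulus: Eu-anti-GST and XL665-anti-Flag labelled anti-tag antibodies / Schedule: 4 h, 22.5 °C incubation / Technique: TR-FRET 671 and 617 nm emission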
EBNA-1 inh – blocks EBNA-1 binding to DNA; hit rate 0.34% among 300,000; AID 1950; inhibition, % at 14.8 µM; EBNA-1 DNA binding, fluorescence polarization; in the data active means inhibition above about 28%
UBC9 SUMO inh – SUMOylation inhibition | P63279 | AID 2006 | inhibition, % at 35 µM | hit rate 0.36% among 290,000 | HTRF SUMOylation assay, SAE1/SAE2 + UBC9, in vitro; in the data active means inhibition above about 50%, passing the limit was not always enough
Target sequence (P63279 whole entry, looked up): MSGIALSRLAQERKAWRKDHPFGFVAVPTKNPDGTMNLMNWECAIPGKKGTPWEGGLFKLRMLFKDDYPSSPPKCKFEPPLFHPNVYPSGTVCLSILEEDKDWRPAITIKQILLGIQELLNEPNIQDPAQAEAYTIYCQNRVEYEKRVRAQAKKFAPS
HCV NS3 hel inh – inhibitors of Hepatitis C virus NS3 helicase; NS3 helicase DNA unwinding, Cy5 molecular beacon fluorescence; inhibition, % at 10.9 µM; hit rate 0.56% among 290,000; AID 1800;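 active means inhibition above the mean of all tested compounds plus 3 SD, set per campaign, cut at about 35% in these data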;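 further: 0% = DMSO wells and 100% = thioflavine S control wells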
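test system = hepatitis C virus NS3 helicase domain fragment enzyme | reagent = annealed dual-labelled DNA beacon duplex, ATP-started | times = 1 h at 25 °C | detection = Cy5 fluorescence, 0 and 60 min reads | read-out basis = percent inhibition from t60/t0 fluorescence ratio | control set = DMSO and thioflavine S | replication = one well per compound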
* hit, by the source's call.

Screening CC1=NN(c2ccc(C(=O)O)c(N)c2)C(=O)C1 returned ZTA counter 13, HCV core dimer -29, EBNA-1 inh 11, UBC9 SUMO inh 79* and HCV NS3 hel inh 30.
`COc1cccc(CC2(CO)CCCN(Cc3sc(N4CCCC4)nc3Cl)C2)c1` (stereo not drawn) gave ZTA counter 9, HCV core dimer 2, EBNA-1 inh 0, UBC9 SUMO inh 3 and HCV NS3 hel inh -9.
Screening Cc1cc(C)n2c(Nc3ccc4c(c3)OCCO4)c(-c3ccco3)nc2n1 returned UBC9 SUMO inh -13 and HCV NS3 hel inh 60*.
`COc1cc(C(=O)N/N=C/c2cc([N+](=O)[O-])cs2)cc(OC)c1OC` gave ZTA counter 12, HCV core dimer 1, EBNA-1 inh -6, UBC9 SUMO inh 68* and HCV NS3 hel inh 2.
Screening O=C(Nc1nc(-c2ccco2)c(-c2ccco2)s1)c1cnccn1 returned ZTA counter 17, HCV core dimer 69* and EBNA-1 inh 11.
Screening Cc1ccccc1CSc1ccc(-c2ccc3c(c2)OCO3)nn1 returned ZTA counter -4, HCV core dimer 2, EBNA-1 inh -1, UBC9 SUMO inh -9 and HCV NS3 hel inh 4.
For COc1ccc(-c2ccc(C#N)c(SCC(=O)Nc3sc4c(c3C#N)CCC4)n2)cc1OC the results were ZTA counter -6, HCV core dimer 13, EBNA-1 inh 2, UBC9 SUMO inh 52* and HCV NS3 hel inh 13.
`CN(C)C=Nc1ccc2nn(-c3ccccc3)nc2c1` gave ZTA counter -5, HCV core dimer 2, EBNA-1 inh 6, UBC9 SUMO inh 60* and HCV NS3 hel inh 13.
Screening Cc1ccc(NCc2nnc(SCC(=O)Nc3cc(C)on3)n2C)cc1 returned ZTA counter 2, HCV core dimer -5, EBNA-1 inh 4, UBC9 SUMO inh -17 and HCV NS3 hel inh 0.
COc1ccc(OC)c(C2C(C(=O)c3ccc(C)o3)=C(O)C(=O)N2c2cc(C)on2)c1 (stereo not drawn) was read as ZTA counter 1, HCV core dimer 7, EBNA-1 inh 2, UBC9 SUMO inh 19 and HCV NS3 hel inh 10.
`Cc1ccc(S(=O)(=O)c2cn(CC(=O)Nc3ccccc3)c3ccc(F)cc3c2=O)cc1` gave ZTA counter 0, HCV core dimer 11, EBNA-1 inh -11, UBC9 SUMO inh 22 and HCV NS3 hel inh -12.
Cc1ccc(NC(=O)CSc2nnnn2C2CCCC2)cc1S(=O)(=O)N1CCOCC1 was read as ZTA counter -15.
COC(=O)c1cc(NC(=O)Cc2cccs2)cc(C(=O)OC)c1 was read as ZTA counter 2, HCV core dimer 49*, EBNA-1 inh 1, UBC9 SUMO inh 17 and HCV NS3 hel inh 14.
`CN(C(=S)SCc1ccccc1)C1CCS(=O)(=O)C1` (stereo not drawn) gave ZTA counter -4, HCV core dimer -3, EBNA-1 inh 5, UBC9 SUMO inh 4 and HCV NS3 hel inh -11.
Screening Cc1ccc(N(CC(=O)N/N=C/c2cc(C)n(-c3ccccc3)c2C)S(C)(=O)=O)c(C)c1 returned ZTA counter -4, HCV core dimer 31, EBNA-1 inh -2, UBC9 SUMO inh 9 and HCV NS3 hel inh -8.
`Cc1cccc(NC(=O)Cn2c(O)c(N=NC(=O)c3ccccc3O)c3ccccc32)c1` gave ZTA counter -13, HCV core dimer 6, EBNA-1 inh 14, UBC9 SUMO inh 54* and HCV NS3 hel inh -3.
CC1=NN(c2ccc(S(=O)(=O)O)cc2Cl)C(=O)C1 was read as ZTA counter 7, HCV core dimer 1, EBNA-1 inh -11, UBC9 SUMO inh 83* and HCV NS3 hel inh 0.
Screening COc1ccccc1NC(=O)/C(=C\c1cccnc1)NC(=O)c1ccc(C)cc1 returned ZTA counter 12, HCV core dimer -9, EBNA-1 inh 15, UBC9 SUMO inh 20 and HCV NS3 hel inh 5.
`Cc1nc2c(C(=O)NCCc3ccccc3Cl)c[nH]n2c(=O)c1Cl` gave ZTA counter 12, HCV core dimer 12, EBNA-1 inh 8, UBC9 SUMO inh 17 and HCV NS3 hel inh -24.
For Cc1ccc(-n2c(N)c(C(=O)Nc3c(C)n(C)n(-c4ccccc4)c3=O)c3nc4ccccc4nc32)cc1C the results were ZTA counter 0, HCV core dimer 30, EBNA-1 inh 3, UBC9 SUMO inh 25 and HCV NS3 hel inh 72*.
`CCCc1ccc(S(=O)(=O)N/N=C(/C)c2ccc3c(c2)OCO3)cc1` gave UBC9 SUMO inh -18 and HCV NS3 hel inh -18.
